Compound activity from PubChem BioAssay.
Only a selection was taken, and hits are over-represented in it overall.
FGF22 binding-1 – shifts melting point of recombinant human FGF22 | Q9HCT0 | recombinant FGF22 thermal shift, SYPRO orange fluorescence; percent of sucrose octasulfate shift, DMSO zero | activity (Tm shift, normalised), % at 9.99 µM | actives 1.5% (n = 340,000) | AID 651658;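 active = mean Tm shift, scaled 0 neutral to 100 positive control, at about 1.3% or above, every replicate too, limit read from the data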
PDI turbidity – PDI (human) enzyme inhibition | inhibition, % at 10 µM | PDI insulin aggregation turbidity, A650, 90 min | P07237 | actives 0.052% (n = 350,000);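 active = mean inhibition across replicates of 30% or more, whatever share of single replicates reach that level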
S100A4 MyoIIA – inhibitors of human S100A4 binding to myosin IIA peptide; P26447; S100A4/TAMRA-MyoIIA peptide fluorescence polarization; inhibition, % at 10.7 µM; actives 0.14% (n = 360,000);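 active = mean inhibition of at least 70% across replicates, with every replicate also reaching that level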
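incubation = readout 5 min after mixing, signal stable up to 60 min | system = S100A4 monomer protein | buffer or medium = HEPES pH 7.2 with CaCl2, KCl, NaCl, DTT, Triton | benchmarks = neutral control DMSO, positive control TFP | also added = fluorescent myosin IIA peptide, 5 nM | compound dosing = one concentration per compound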
ERp5 block – inhibitors of human ERp5; actives 0.05% (n = 350,000); ERp5 insulin aggregation, absorbance 650 nm, 90 min; Q15084; inhibition, % at 9.99 µM;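 active = mean replicate inhibition above about 25%, with every replicate also reaching it, limit read from the data, passing the limit was not always enough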
ERAP1 inh – blocks human ERAP1 aminopeptidase activity | AID 652197 | actives 0.15% (n = 340,000) | inhibition, % at 10.7 µM | recombinant ERAP1, Leu-AMC fluorescence, 60 min;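 active = mean replicate inhibition of at least 30%, or all replicates individually reaching that 30% level; inactive = mean below 30% and not every replicate reaching it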;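 note: 0% = neutral control wells and 100% = L-leucinethiol positive control wells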
FGF22 binding-2 – binds human FGF22 shifting its melting temperature; shares compounds with FGF22 binding-1; recombinant FGF22 thermal shift, SYPRO orange fluorescence; thermal shift activity, °C (ΔTm) at 38 µM; actives 2% (n = 1,000);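 active = fitted rise in melting shift crosses a set limit at or below the top valid dose tested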
TSA no protein – compound-only SYPRO artifact for FGF22 binders | shares compounds with FGF22 binding-1 | compound-only SYPRO orange thermal shift counter-screen, no protein | AC50, µM (titrated, usually from 38 µM) | actives 2% (n = 1,000) | AID 743019;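 active = rising signal whose fitted curve reaches the 0.54 level within the top valid dose, showing a melting point, actives reach about 13 µM in these data; inactive = the rest, including activity in the opposite direction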; note: value is where the raw curve crosses a fixed level and not half-maximal
* = called active by the depositor; i = inactive; . = no result shown; ! = not confirmed by another sample; [ ] = dose if it differs, or a comment.

SMILES | FGF22 binding-1 | PDI turbidity | S100A4 MyoIIA | ERp5 block | ERAP1 inh | FGF22 binding-2 | TSA no protein
Cc1noc(C)c1S(=O)(=O)Nc1ccc2c(c1)CC(=O)N([C@H](C)CO)C[C@@H](C)[C@H](CN(C)S(C)(=O)=O)O2 | 1.3* | . | . | . | . | -0.038 | i
O=C(C1CCC1)N1CCCCN2[C@H](CO)[C@@H](c3ccc(-c4ccncc4)cc3)[C@H]2C1 | . | . | . | -5 | . | . | .
CNC(=O)C[C@@H]1CC[C@@H]2[C@H](COc3ccc(NC(=O)c4cccc(F)c4)cc3C(=O)N2C)O1 | 16*! | . | 18 | -3 | -1 | 0 | i
C[C@@H]1CN([C@@H](C)CO)C(=O)c2cc(NS(C)(=O)=O)ccc2O[C@@H]1CN(C)Cc1ccc2c(c1)OCO2 | 1.9* | . | -4 | -2 | 3 | -0.12 | i
CN(NS(=O)(=O)c1ccccc1)c1nc2ccccc2nc1C(F)(F)F | . | 2 | . | . | . | . | .
Cc1[nH]c2ccccc2c1C(=O)C(=O)NCCOc1ccccc1 | 17* | 2 | -2 | 2 | -3 | 0.084 | i
COc1ccc(/C(=N\Nc2ccccc2C(=O)O)c2ccccc2)cc1 | 1.8* | 8 | -21 | 2 | 1 | 0.19 | i
C[C@H]1CCCCO[C@H](CN(C)Cc2ccncc2)[C@@H](C)CN([C@@H](C)CO)C(=O)c2cc(NC(=O)c3ccncc3)ccc2O1 | 1.2* | . | -3 | -4 | 1 | 0.044 | i
COc1cc(CCC(=O)OCC(=O)Nc2ccc(C)cc2Br)cc(OC)c1OC | 28* | 3 | 2 | -2 | -3 | 0.003 | i
O=C(O)C[C@@H]1C[C@H]2c3cc(NC(=O)Nc4ccc(C(F)(F)F)cc4)ccc3O[C@H]2[C@@H](CO)O1 | 23* | . | -4 | -2 | -2 | -0.17 | i
COc1ccc(C#Cc2ccc([C@@H]3[C@@H](CO)N4C(=O)CN(C(=O)NC(C)C)C[C@H]34)cc2)cc1 | 0 | . | -8 | 1 | -1 | . | .
CCOC(=O)c1sc2ncc([N+](=O)[O-])cc2c1N | 0 | -1 | -8 | 1 | -1 | . | .
COC(=O)[C@]1(C)N[C@H](c2ccc(-c3ccccc3)cc2)[C@@H]2C(=O)N(C)C(=O)[C@@H]21 | 8.1* | 13 | -2 | 1 | -1 | -0.025 | i
COc1cc(/C=C2/SC(=O)N(CC(=O)N3CCCC3)C2=O)ccc1Oc1ccc([N+](=O)[O-])cn1 | 0 | -1 | 9 | 3 | -2 | . | .
CC(=O)Nc1ccc2sc(C)nc2c1 | 38* | 1 | -4 | -5 | . | 0.15 | i
CCCCCCC1(C)NC(=S)N(c2ccccc2)N1 (configuration not stated) | 0 | 5 | 1 | -4 | 21 | . | .
COc1ccc(NC(=O)N(C)C[C@H]2Oc3ccc(NS(=O)(=O)c4ccc(Cl)cc4)cc3C(=O)N([C@H](C)CO)C[C@H]2C)cc1 | 1.4* | . | -7 | 1 | 1 | -0.034[42 µM] | i
COc1cc(C=c2c3ccccc3n3c2cc(-c2ccccc2)[n+]3C)cc(OC)c1OC | 0 | -11 | -72 | -1 | 7 | . | .
COCC(=O)Nc1ccc2c(c1)[C@H]1C[C@@H](CC(=O)NCc3ccccn3)O[C@H](CO)[C@H]1O2 | 1.3* | . | -2 | -8 | 3 | -0.032 | i
CC(=O)Nc1ccc(Nc2nc(-c3ccccc3)nc3ccccc23)cc1 | 1 | -5 | -6 | -1 | 7 | . | .
O=S(=O)(O)c1cccc2cccc(Nc3ccccc3)c12 | 1.5* | 5 | 4 | -1 | 43* | 0.012 | i
COc1ccc2c3c([nH]c2c1)[C@H](CO)N(C(=O)Nc1ccc(F)cc1)CC31CCN(S(=O)(=O)c2cccs2)CC1 | 16* | . | 6 | 4 | 1 | 0.032[42 µM] | i
Cc1cccn2c(=O)c(C=O)c(N3CCN(C)CC3)nc12 | 0 | 0 | 1 | 1 | 4 | . | .
C[C@H](CO)N1C[C@H](C)[C@H](CN(C)C(=O)Nc2ccc3c(c2)OCO3)Oc2cc(C3=CCCC3)ccc2S1(=O)=O | 1.8* | . | 16 | 2 | -4 | -0.49 | i
COCC(=O)N(C)C[C@@H]1Oc2cc(C#Cc3ccccc3)ccc2S(=O)(=O)N([C@@H](C)CO)C[C@H]1C | 1.6* | . | 5 | 8 | 4 | 0.027[42 µM] | i
